The record followed here is ChEMBL document CHEMBL4765399, “Design, synthesis, and biological evaluation of 5-((8-methoxy-2-methylquinolin-4-yl)amino)-1H-indole-2-carbohydrazide derivatives as novel Nur77 modulators” (Eur J Med Chem, 2020).

SMILES strings stand for the structures. Bounds are passed on as bounds.

One test concerns SMMC-7721. Nature of the test: Antiproliferative activity against human SMMC-7721 cells assessed as reduction in cell viability incubated for 48 hrs by MTT assay. Type of test: functional, cell-based. The note with it: SMMC-7721, 48 h. The gist of the method: (§1)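 MTT assay after 48 h exposure at six concentrations, range chosen by cytotoxicity. Inhibition = (ODcontrol − ODtest)/ODcontrol × 100%; IC50 is the concentration halving OD versus untreated cells. Means ± SD of three independent determinations. HepG2 and SMMC-7721 grown in DMEM, QGY-7703 and LO2 in RPMI 1640, with 10% FBS at 37 °C.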

Another test concerns L02. The test is described as follows: Cytotoxicity against human L02 cells assessed as reduction in cell viability incubated for 48 hrs by MTT assay. Type of test: cell-based. To be noted: L02, 48 h. In short, it runs like this: as §1
The next test relates to QGY-7703. Nature of the test: Antiproliferative activity against human QGY-7703 cells assessed as reduction in cell viability incubated for 48 hrs by MTT assay. Type of test: functional, cell-based. To be noted: QGY-7703, 48 h. In short, it runs like this:
as §1

For another test, the system named is HepG2. Nature of the test: Antiproliferative activity against human HepG2 cells assessed as reduction in cell viability incubated for 48 hrs by MTT assay. Type of test: functional, cell-based. The note with it: HepG2, 48 h. The gist of the method:
as §1

Test [1] deals with Nuclear receptor subfamily 4immunitygroup A member 1 (Homo sapiens, UniProt P22736). The test is described as follows: Binding affinity to Nur77 ligand binding domain (unknown origin) at 10 uM by surface plasmon resonance analysis. To be noted: filed as modulator. The gist of the method: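 Single-concentration SPR screen at 10.0 µM against Nur77-LBD; binding given as RU response.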
Chain of Nuclear receptor subfamily 4immunitygroup A member 1 (P22736 whole entry, the tested form may be a part): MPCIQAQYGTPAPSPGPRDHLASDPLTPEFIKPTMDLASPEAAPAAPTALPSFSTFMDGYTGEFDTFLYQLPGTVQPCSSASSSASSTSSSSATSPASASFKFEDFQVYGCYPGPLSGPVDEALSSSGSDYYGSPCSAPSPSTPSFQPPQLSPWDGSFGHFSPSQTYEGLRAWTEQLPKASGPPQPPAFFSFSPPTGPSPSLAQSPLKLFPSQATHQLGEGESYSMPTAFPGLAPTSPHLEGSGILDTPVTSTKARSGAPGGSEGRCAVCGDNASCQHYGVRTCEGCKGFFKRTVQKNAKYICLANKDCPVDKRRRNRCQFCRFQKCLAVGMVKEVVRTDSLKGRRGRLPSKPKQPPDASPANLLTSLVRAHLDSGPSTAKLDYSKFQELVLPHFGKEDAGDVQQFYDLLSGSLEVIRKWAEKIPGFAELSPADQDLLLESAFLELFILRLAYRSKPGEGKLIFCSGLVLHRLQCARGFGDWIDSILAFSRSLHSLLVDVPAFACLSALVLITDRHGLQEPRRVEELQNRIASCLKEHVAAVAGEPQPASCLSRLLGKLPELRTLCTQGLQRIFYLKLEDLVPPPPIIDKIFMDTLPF

As for `COc1cccc2c(Nc3ccc4[nH]c(C(=O)N/N=C/c5ccc(O)cc5)cc4c3)cc(C)nc12`, the IC50 in the test on SMMC-7721 was over 20 µM; with L02, 9.31 µM; in the test with QGY-7703 it was 14.1 µM; in the test on HepG2, over 20 µM.

With `COc1cccc2c(Nc3ccc4[nH]c(C(=O)N/N=C/c5cccc(C)c5)cc4c3)cc(C)nc12`, the IC50 in the test with SMMC-7721 was 3.14 µM; in the test with L02, 3.16 µM; in the test with QGY-7703, 1.74 µM; with HepG2 it was 2.92 µM.

In the case of `COc1cccc2c(Nc3ccc4[nH]c(C(=O)N/N=C/c5cc(O)ccc5O)cc4c3)cc(C)nc12`, the IC50 with SMMC-7721, in the test on L02, with QGY-7703 and with HepG2 was over 20 µM each time.

Turning to `COc1ccc(/C=N/NC(=O)c2cc3cc(Nc4cc(C)nc5c(OC)cccc45)ccc3[nH]2)cc1C(F)(F)F`, the IC50 in the test on SMMC-7721 was 0.73 µM; with L02 it was 5.23 µM; in the test with QGY-7703, 0.4 µM; with HepG2, 1.98 µM. This compound also gave an Activity in test [1] of 91 RU.

Regarding `COc1ccc(/C=N/NC(=O)c2cc3cc(Nc4cc(C)nc5c(OC)cccc45)ccc3[nH]2)c(OC)c1`, the IC50 was 16.2 µM in the test on SMMC-7721, 5.72 µM with L02, 5 µM in the test on QGY-7703 and 7.47 µM in the test on HepG2.

As for `COc1cccc2c(Nc3ccc4[nH]c(C(=O)N/N=C/c5cccc(C(F)(F)F)c5)cc4c3)cc(C)nc12`, the IC50 in the test on SMMC-7721 is over 20 µM; in the test with L02, 13.5 µM; in the test on QGY-7703 it was 5.39 µM; in the test on HepG2, 4.19 µM.

For the compound `COc1cccc2c(Nc3ccc4[nH]c(C(=O)N/N=C/c5cc(C(C)(C)C)c(O)c(C(C)(C)C)c5)cc4c3)cc(C)nc12`, the IC50 was over 20 µM in the test on SMMC-7721, 3.54 µM in the test with L02, 4.02 µM in the test on QGY-7703 and 7.45 µM in the test with HepG2.

`COc1cccc2c(Nc3ccc4[nH]c(C(=O)N/N=C/c5ccc(C#N)cc5)cc4c3)cc(C)nc12`: the IC50 is over 20 µM with SMMC-7721, 2.8 µM with L02, 2.36 µM in the test on QGY-7703 and 10.4 µM with HepG2.

On to `COc1cccc2c(Nc3ccc4[nH]c(C(=O)N/N=C/c5cccnc5)cc4c3)cc(C)nc12`, for which the IC50 with SMMC-7721, in the test on L02, with QGY-7703 and in the test on HepG2 was over 20 µM each time.

Turning to `COc1cccc2c(Nc3ccc4[nH]c(C(=O)N/N=C/c5ccc[nH]5)cc4c3)cc(C)nc12`, the IC50 in the test with SMMC-7721, in the test on L02, in the test with QGY-7703 and in the test on HepG2 was over 20 µM throughout.

Regarding `COc1ccccc1/C=N/NC(=O)c1cc2cc(Nc3cc(C)nc4c(OC)cccc34)ccc2[nH]1`, the IC50 with SMMC-7721 turned out to be 4.58 µM; in the test with L02, 5.17 µM; with QGY-7703 it was 3.4 µM; in the test with HepG2, 2.1 µM.

As for `COc1cccc(OC)c1/C=N/NC(=O)c1cc2cc(Nc3cc(C)nc4c(OC)cccc34)ccc2[nH]1`, the IC50 with SMMC-7721 was 11.7 µM; with L02, 7.31 µM; in the test with QGY-7703, over 20 µM; with HepG2, 7.52 µM.

For `COc1ccc2[nH]c(C)c(/C=N/NC(=O)c3cc4cc(Nc5cc(C)nc6c(OC)cccc56)ccc4[nH]3)c2c1`, the IC50 in the test with SMMC-7721 is over 20 µM; in the test with L02, over 20 µM; with QGY-7703, 14.1 µM; with HepG2 it was 6.62 µM.

In the case of `COc1cccc(/C=N/NC(=O)c2cc3cc(Nc4cc(C)nc5c(OC)cccc45)ccc3[nH]2)c1OC`, the IC50 was determined as 4.89 µM in the test on SMMC-7721, 2.79 µM with L02, 1.96 µM in the test on QGY-7703 and 1.09 µM in the test on HepG2.

As to `COc1ccc(/C=N/NC(=O)c2cc3cc(Nc4cc(C)nc5c(OC)cccc45)ccc3[nH]2)cc1OC`, the IC50 with SMMC-7721, in the test on L02, in the test with QGY-7703 and in the test on HepG2 was over 20 µM in each case.

On to `COc1cccc2c(Nc3ccc4[nH]c(C(=O)N/N=C/c5ccccc5Cl)cc4c3)cc(C)nc12`, for which the IC50 is 0.98 µM with SMMC-7721, 3.68 µM in the test on L02, 1.06 µM in the test with QGY-7703 and 1.24 µM with HepG2.

Consider `COc1cccc2c(Nc3ccc4[nH]c(C(=O)N/N=C/c5ccccc5F)cc4c3)cc(C)nc12`, for which the IC50 in the test with SMMC-7721 turned out to be 1.38 µM; in the test on L02, 2.48 µM; with QGY-7703, 5.42 µM; in the test with HepG2, 1.22 µM.

`COc1ccc(/C=N/NC(=O)c2cc3cc(Nc4cc(C)nc5c(OC)cccc45)ccc3[nH]2)c2ccccc12`: the IC50 in the test with SMMC-7721 was found to be 11 µM; with L02, 9.16 µM; in the test on QGY-7703, 4.61 µM; in the test with HepG2, 16.6 µM.

Turning to `COc1cccc(/C=N/NC(=O)c2cc3cc(Nc4cc(C)nc5c(OC)cccc45)ccc3[nH]2)c1`, the IC50 was 1.75 µM with SMMC-7721, 9.85 µM in the test on L02, over 20 µM in the test on QGY-7703 and over 20 µM in the test with HepG2.

Turning to `COc1ccc(/C=N/NC(=O)c2cc3cc(Nc4cc(C)nc5c(OC)cccc45)ccc3[nH]2)cc1Br`, the IC50 is over 20 µM with SMMC-7721, 1.2 µM in the test on L02, 1.89 µM with QGY-7703 and over 20 µM in the test with HepG2.

For `COc1cccc2c(Nc3ccc4[nH]c(C(=O)N/N=C/c5ccc(F)c(C(F)(F)F)c5)cc4c3)cc(C)nc12`, the IC50 in the test with SMMC-7721 was over 20 µM; with L02 it was over 20 µM; in the test on QGY-7703 it was 2.43 µM; with HepG2, 2.17 µM.

As for `COc1ccc(/C=N/NC(=O)c2cc3cc(Nc4cc(C)nc5c(OC)cccc45)ccc3[nH]2)c(OC)c1OC`, the IC50 with SMMC-7721 was found to be 8.43 µM; in the test with L02 it was 13.7 µM; in the test with QGY-7703, 3.78 µM; in the test with HepG2, 6.32 µM.

In the case of `CC1=C(O)C(=O)C=C2C1=CC=C1[C@@]2(C)CC[C@@]2(C)[C@@H]3C[C@](C)(C(=O)O)CC[C@]3(C)CC[C@]12C` [CELASTROL], the IC50 with SMMC-7721 is 1.07 µM; with L02, 1.94 µM; in the test with QGY-7703, 2.43 µM; in the test on HepG2, 1.3 µM.

On to `COc1cccc2c(Nc3ccc4[nH]c(C(=O)N/N=C/c5ccc(O)cc5O)cc4c3)cc(C)nc12`, for which the IC50 is over 20 µM with SMMC-7721, 15.9 µM in the test with L02, over 20 µM in the test on QGY-7703 and 8.15 µM with HepG2.

Turning to `COc1cccc2c(Nc3ccc4[nH]c(C(=O)N/N=C/c5ccnc6ccccc56)cc4c3)cc(C)nc12`, the IC50 in the test with SMMC-7721 was over 20 µM; in the test with L02, over 20 µM; in the test on QGY-7703, 15.5 µM; with HepG2, over 20 µM.

Take `COc1cccc2c(Nc3ccc4[nH]c(C(=O)N/N=C/c5ccc([N+](=O)[O-])cc5O)cc4c3)cc(C)nc12`: the IC50 in the test on SMMC-7721, in the test with L02, in the test on QGY-7703 and in the test on HepG2 was over 20 µM throughout.

As to `COc1cccc2c(Nc3ccc4[nH]c(C(=O)N/N=C/c5ccc(C(F)(F)F)cc5C(F)(F)F)cc4c3)cc(C)nc12`, the IC50 in the test with SMMC-7721, with L02, in the test with QGY-7703 and in the test on HepG2 was over 20 µM each time.

`COc1cc(/C=N/NC(=O)c2cc3cc(Nc4cc(C)nc5c(OC)cccc45)ccc3[nH]2)cc(OC)c1OC`: the IC50 in the test on SMMC-7721, with L02, in the test with QGY-7703 and in the test on HepG2 was over 20 µM each time.

`COc1cccc2c(Nc3ccc4[nH]c(C(=O)N/N=C/c5ccncc5)cc4c3)cc(C)nc12`: the IC50 in the test with SMMC-7721, in the test on L02, in the test with QGY-7703 and with HepG2 was over 20 µM throughout.

As to `COc1cccc2c(Nc3ccc4[nH]c(C(=O)N/N=C/c5ccccn5)cc4c3)cc(C)nc12`, the IC50 was 4.37 µM in the test on SMMC-7721, 10.3 µM with L02, over 20 µM in the test with QGY-7703 and 14.7 µM with HepG2.

In the case of `COc1ccc(/C=N/NC(=O)c2cc3cc(Nc4cc(C)nc5c(OC)cccc45)ccc3[nH]2)cc1`, the IC50 with SMMC-7721 is 1.21 µM; in the test with L02, 0.76 µM; in the test with QGY-7703 it was over 20 µM; with HepG2, 0.69 µM. In addition, in test [1], the Activity was determined as 88.2 RU.

With `COc1cccc2c(Nc3ccc4[nH]c(C(=O)N/N=C/c5cc(C(F)(F)F)ccc5Br)cc4c3)cc(C)nc12`, the IC50 is over 20 µM with SMMC-7721, over 20 µM in the test with L02, 12.7 µM in the test on QGY-7703 and over 20 µM in the test with HepG2.

As for `COc1cc(/C=N/NC(=O)c2cc3cc(Nc4cc(C)nc5c(OC)cccc45)ccc3[nH]2)cc(OC)c1`, the IC50 in the test with SMMC-7721, with L02, with QGY-7703 and with HepG2 was over 20 µM throughout.

For the compound `O=C(O)c1ccc2cc(-c3ccc(O)c(C45CC6CC(CC(C6)C4)C5)c3)ccc2c1` [O-DEMETHYLATED ADAPALENE], the IC50 in the test with SMMC-7721 was found to be 5.25 µM; in the test with L02, 10.1 µM; in the test with QGY-7703, 2.38 µM; in the test on HepG2 it was 2.93 µM.

On to `COc1cccc2c(Nc3ccc4[nH]c(C(=O)N/N=C/c5cccs5)cc4c3)cc(C)nc12`, for which the IC50 with SMMC-7721 was found to be 6.49 µM; in the test on L02, 6.33 µM; in the test with QGY-7703 it was 1.53 µM; in the test on HepG2, 5.44 µM.

As for `COc1cccc2c(Nc3ccc4[nH]c(C(=O)N/N=C/c5cc6ccccc6nc5Cl)cc4c3)cc(C)nc12`, the IC50 was 18.8 µM in the test on SMMC-7721, over 20 µM with L02, 9.31 µM in the test with QGY-7703 and over 20 µM in the test on HepG2.
